Measurements pooled from the literature.
Protocols differ between the studies behind these lines.
Target: Calcium/calmodulin-dependent protein kinase type II subunit alpha (CAMK2A, Homo sapiens, UniProt Q9UQM7)

With `CCN1CCN(Cc2ccc(C(=O)Nc3ccc(C)c(Oc4ccc5c(c4)CC(=O)N5)c3)cc2C(F)(F)F)CC1` the remaining binding was 100% (binding, competition with immobilised ligand; 1 µM).
With `FC(F)(F)c1ccc2c(c1)nc(-c1cccnc1)n2C1CC1` the remaining binding was 88% (cell-free assay, competition with immobilised ligand; 1 µM).
The remaining binding of `Cc1cnn2ncc(-c3ccnc(N(C)C)n3)c2c1` is reported as 86% (binding; 1 µM).
The remaining binding of `C=CC(=O)N1CCC(C(=O)NCC(=O)N2CCN(c3nc(-c4cnc(N)nc4C(F)F)nc(N4CCOCC4)n3)CC2)CC1` is reported as 96% (binding, competition with immobilised ligand; 1 µM).
With `COc1cnc(Nc2cccc(S(N)(=O)=O)c2)nc1N1CCN(c2ccccc2)C(=O)C1` the remaining binding was 100% (binding, competition with immobilised ligand; 1 µM).
`CCOC(=O)c1cc2cc(-c3cc(C(=O)NCc4ccc(C(=O)O)cc4)nn3C)ccc2[nH]1` has a remaining binding of 76% (cell-free assay, competition with immobilised ligand; 0.1 µM).
`O=C(c1ccc(Nc2ncc(Cl)c(-c3ccc(Cl)s3)n2)cc1)N1CCC(N2CCCC2)CC1` gave a remaining binding of 82% (binding, competition with immobilised ligand; 1 µM).
`N#CC1(c2ccccn2)CCN(Cc2cc(C(=O)N3CCCC3)c(=O)n3ccccc23)CC1` gave a remaining binding of 84% (cell-free assay, competition with immobilised ligand; 1 µM).
With `F[C@@H]1CCN(c2nccc(-c3cnn4ncccc34)n2)C1` the remaining binding was 100% (binding; 1 µM).
`COc1ccc2c(c1)O[C@H](c1ccc(OC)c(OC)c1)C[C@@H]2NC(=O)C1(c2ccc3c(c2)OC(F)(F)O3)CC1` gave a remaining binding of 100% (cell-free assay, competition with immobilised ligand; 1 µM).
`C[C@H]1CCN(c2nccc(-c3cnn4ncccc34)n2)C1` gave a remaining binding of 91% (binding; 1 µM).
For `C[C@@H](c1ccc(-n2cnc3c(N)ncnc32)cc1)N1CCc2nn(C)c(Cc3ccccc3)c2C1=O`, the remaining binding was 91% (binding, competition with immobilised ligand; 0.1 µM).
For `CC1CCCN1c1nccc(-c2cnn3ncccc23)n1` (stereo not shown), the remaining binding was 90% (binding; 1 µM).
For `NS(=O)(=O)c1cc(NC(=O)Cc2ccccc2)ccc1Oc1cccc(Cl)c1`, the remaining binding was 96% (cell-free assay, competition with immobilised ligand; 1 µM).
`CN(c1nccc(-c2cnn3ncccc23)n1)C1CC1` has a remaining binding of 93% (binding; 1 µM).
With `O=C(NCC1CCOCC1)c1n[nH]cc1NC(=O)c1c(F)cccc1F` the remaining binding was 94% (binding, competition with immobilised ligand; 1 µM).
With `O=C(c1ccc(Nc2nccc(-c3cc4ccccc4s3)n2)cc1)N1CCC(N2CCCC2)CC1` the remaining binding was 95% (binding, competition with immobilised ligand; 1 µM).
`N[C@@H]1CCN(c2nccc(-c3cnn4ncccc34)n2)C1` gave a remaining binding of 100% (binding; 1 µM).
With `CN(C(=O)c1ccccc1)c1cc(N(C)c2ccc3c(c2)CCc2ccc(C(=O)NCCN4CCOCC4)cc2C3=O)ccc1F` the remaining binding was 86% (cell-free assay, competition with immobilised ligand; 1 µM).
With `CN(C)c1ncc(F)c(-c2cnn3ncccc23)n1` the remaining binding was 63% (binding; 1 µM).
With `Cc1cnc(Nc2ccc(C(=O)N3CCC(N4CCCC4)CC3)cc2)nc1-c1cc2ccccc2s1` the remaining binding was 58% (binding, competition with immobilised ligand; 1 µM).
`COc1ncc2cc3ccccc3nc2c1C#N` has a remaining binding of 95% (cell-free assay, competition with immobilised ligand; 5 µM).
